This data set can be described thus: Toxicity liver stage against HepG2, at 10uM. The class given is cell-based. On the set-up: test concentration 10 uM, cell line HepG2-A16-CD81EGFP. The following applies: human, HepG2-A16-CD81EGFP cells; read-out: INHIBITION
The gist of the method: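 Uninfected HepG2-A16-CD81EGFP cells, 3 × 10^3 per well, 1536-well, plated on prespotted compound at 10 μM final, parasite-free screening media added to match infected plates; puromycin 10 μM positive, DMSO 0.5% negative; run in parallel with 48 h PbLuc assay at 37 °C, 5% CO2; viability by CellTiter-Glo luminescence, normalized to controls.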
`Cc1ccc(NC(=O)Nc2c[nH]c(=O)[nH]c2=O)c(Cl)c1`: the cytotoxicity at 10 µM was -4.28%. Then `CN(Cc1cccc(C(F)(F)F)c1)Cc1nc(-c2cnccn2)no1`, with 1.35%; and `O=S(=O)(c1ccc(Cl)cc1)N1CCOC[C@H](Oc2cnccn2)C1`, with -2.57%; and `O=S(=O)(c1ccc(F)cc1)N1CCOC[C@H](Oc2cnccn2)C1`, with 5.88%.

Regarding `COc1cc(C(=O)NCCCc2ccccc2)on1`, the cytotoxicity at 10 µM was -2.1%.

In the case of `CN1CCN(Cc2cccnc2)C(=O)C12CCN(S(C)(=O)=O)CC2`, the cytotoxicity at 10 µM worked out at 0.611%. As for `COCCN1C[C@H]2CCN(C(C)=O)CC[C@H]2S1(=O)=O`, the cytotoxicity at 10 µM was determined as 15.4%. As to `CCN1C[C@H]2CCN(C(=O)C3CCCO3)CC[C@H]2S1(=O)=O` (stereo partly specified), the cytotoxicity at 10 µM turned out to be 18%.

As to `O=C(c1cnccn1)N1CCc2onc(CN3CCCC3)c2C1`, the cytotoxicity at 10 µM is 8.7%. Next, `Cc1ccccc1-n1c(O)cc(C)c(C#N)c1=O`: -1.54%. Next, `O=C(NC1CC1)[C@H]1CN(Cc2ccccc2)C[C@@H]1C(=O)c1ccccc1`: 0.401%; `Cc1oc2c(c1C(=O)N1C[C@H](O)[C@]3(CCCO3)C1)CCCC2`: -0.4%. Regarding `Cc1ccn(CCNC(=O)C2CCN(S(=O)(=O)c3ccc(F)cc3)C2)n1` (stereo unspecified), the cytotoxicity at 10 µM is -24.5%.

Regarding `CC(=O)N1CCc2nnc(C3CCCCN3CC3CC3)n2CC1` (stereo unspecified), the cytotoxicity at 10 µM is -15.4%. In the case of `Cc1ccc(C2CCCN(C(=O)c3cnn(C)c3)C2)nc1` (stereo unspecified), the cytotoxicity at 10 µM was -25.8%. Regarding `Cc1cc(C)c2cc(CNCCCN3CCOCC3)c(=O)[nH]c2c1`, the cytotoxicity at 10 µM is -23.8%. With `O=C1OCCC1N1CCN(c2cnccn2)CC1` (stereo unspecified), the cytotoxicity at 10 µM is -0.0916%. Then `O=C1CCCCN1CCCNCc1cnc(C2CCC2)s1`, with 0.00973%. Then `COC(=O)c1ccc(Cn2cccc(C(F)(F)F)c2=O)s1`, with -8.03%. Next, `CCN(C)c1cc(CNC(=O)CNC(=O)CC2CCCCC2)ccn1`: 2.34%; `CN(C1CCCCC1)S(=O)(=O)NC1CCCN(c2ncccn2)C1` (stereo unspecified): 3.7%. `CCN(C(=O)C(C)C)C(c1cccnc1)c1ccc2c(c1)CCO2` (stereo unspecified): the cytotoxicity at 10 µM stood at 2.14%.

In the case of `O=C(CCc1ccncc1)NCCOc1ncc(Cl)cc1Cl`, the cytotoxicity at 10 µM is -2.56%. Then `COCCOCC(=O)NC(C#N)c1cccc(Cl)c1Cl` (stereo unspecified), with 7.84%; and `CNC(=O)c1cccc(CCNC(=O)N2CCc3ccccc3C2)c1`, with 6.72%; and `COCCCNC(=O)CN1CCSC(c2ccccc2)C1` (stereo unspecified), with 13.5%. In the case of `NC(=O)c1ccc(S(=O)(=O)NCCc2ccccn2)cc1`, the cytotoxicity at 10 µM was -16%. With `CN(C)C(=O)C1CN(Cc2ccc(C#N)cc2F)c2ccccc2O1` (stereo unspecified), the cytotoxicity at 10 µM was 7.14%.

`O=C(c1ncoc1-c1ccco1)N1CCCN(c2ncccn2)CC1`: the cytotoxicity at 10 µM came to 2.7%.

Take `CN(CC(=O)NCCCOc1ccc(F)cc1)c1ccc(C#N)cn1`: the cytotoxicity at 10 µM is -0.844%. Next, `O=C1CC(NS(=O)(=O)c2ccccc2)CN1Cc1ccccc1` (stereo unspecified): 6.89%; `CC(NC(=O)COc1nc(C(C)(C)C)no1)c1ccco1` (stereo unspecified): -5.41%; `Cn1cc(Br)c(=O)c(NS(=O)(=O)c2cc(F)ccc2Cl)c1`: -11%. Next, `O=C1CC[C@@H](CN(Cc2ccncc2)Cc2nc(-c3cccs3)no2)N1`: -10.7%; `Cc1ccc2ncn(C(C)Cn3cccn3)c(=O)c2c1` (stereo unspecified): 4.4%; `Cc1ncc(S(C)(=O)=O)c(N2Cc3ccccc3C2)n1`: -18.3%.

As for `Cc1ccccc1CN(CCN(C)C)Cc1ncc[nH]1`, the cytotoxicity at 10 µM was -7.11%.

On to `O=C(O)C(c1ccc2c(c1)OCCO2)N1CCSCC1` (stereo unspecified), for which the cytotoxicity at 10 µM is 1.38%. Then `COCCN(C)C[C@@H]1CN(C(=O)c2cccc(C#N)c2)C[C@@H]1CO`, with 14.5%; and `Cc1nc(CN)cc(N2CCC(O)(c3ccc(Cl)cc3)CC2)n1`, with -8.13%. Next, `CCOC(=O)CNC(=O)N1CCCC(CNC(=O)c2ccco2)C1` (stereo unspecified): -10.9%; `CCC(=O)Nc1cccc(OCC(=O)N(C)Cc2nc(C)c[nH]2)c1`: -4.54%; `CCN1CCCC(C)(C(=O)NCCc2nnc(C)[nH]2)C1` (stereo unspecified): 1.1%. Then `CCC(Cn1ccc2[nH]c(=O)c(C#N)cc2c1=O)OC` (stereo unspecified), with 2.33%; and `Cc1ccc(CN2CCN(CC(=O)N(C)C)[C@@H]3CS(=O)(=O)C[C@@H]32)cc1C`, with 1.18%; and `Cc1ccc(-c2ccc(Cl)nn2)cc1S(=O)(=O)N1CCOCC1`, with -4.26%. Turning to `Cc1cc(C(=O)O)cc(S(=O)(=O)Nc2ccc3c(c2)OCCCO3)c1C`, the cytotoxicity at 10 µM is -4.72%. In the case of `Cc1ccc(C(=O)N2CCN(Cc3cccs3)CC2)c(=O)[nH]1`, the cytotoxicity at 10 µM is -8.39%.

Consider `Cc1cc(CN2CCCC(Cn3cncn3)C2)no1` (stereo unspecified), for which the cytotoxicity at 10 µM is -2.12%. As to `O=C(c1nccc2ccccc12)N1CCCCC1Cn1cccn1` (stereo unspecified), the cytotoxicity at 10 µM was -4.31%.

For `Cc1cc(C)n(CC2CCCN2C(=O)c2ccnc(N(C)C)c2)n1` (stereo unspecified), the cytotoxicity at 10 µM is -16.8%. Next, `CN(C(=O)c1ccc(Cl)cc1)C1CCN(c2ccccn2)CC1`: -21%; `Cc1ccccc1CCNC(=O)N1CCCC(c2nncn2C)C1` (stereo unspecified): -29.8%. Then `CCCOc1cccc(NS(=O)(=O)c2cc(C(=O)O)cs2)c1`, with 1.09%; and `Cc1cc(CNc2ccc(C(=O)N3CCCC(C)C3)cc2C)no1` (stereo unspecified), with -3.92%; and `CCOc1ccc(Cl)c(C(=O)N2CCN(CCO)CC2)n1`, with -5.15%. Then `CC(=O)NCCNC(=O)c1sc(-c2ccc(C)cc2C)nc1C`, with -7.62%. In the case of `Cc1ccc(NC2CCN(C(=O)Cn3nc(C)cc3C)CC2)nn1`, the cytotoxicity at 10 µM is -1.81%. Next, `Cc1oc(C)c(C(=O)NCc2ccccc2S(=O)(=O)N(C)C)c1C`: 1.97%.

`COCCOc1ccc(NC(=O)C2CC(=O)N(C)C2)cn1` (stereo unspecified): the cytotoxicity at 10 µM was -5.31%. Take `O=C1CC2(CCCNC2)C(=O)N1Cc1ccc(F)cc1` (stereo unspecified): the cytotoxicity at 10 µM turned out to be 1.65%. In the case of `Cc1ncc2c(n1)C1(CCN(C(=O)C(C)C)CC1)OCC2`, the cytotoxicity at 10 µM turned out to be 5.49%. Next, `O=C1CCC2(CCC(NC3CCOC3)CC2)N1Cc1ccncc1` (stereo unspecified): 3.61%; `COc1cc2c(cc1CN1CCn3c(CO)nnc3C1)CCC2`: -4.05%.

Take `CC(C)N1CCc2onc(Cn3cccc3)c2C1`: the cytotoxicity at 10 µM is 7.55%. Then `CC(=O)N1CCN(c2cc(CCN)nc(C3CC3)n2)CC1`, with -26.2%; and `Cc1ccc(N2CC[C@@H]3O[C@@H](COCc4cccnc4)CC[C@@H]32)nn1`, with 8.37%. For the molecule `Cc1ccc(N2CCCC3(CCCC(=O)N3)C2)nn1` (stereo unspecified), the cytotoxicity at 10 µM is -1.52%. Next, `O=c1c2sccc2nc2n1CCN(Cc1cc(F)ccc1F)CC2`: -21.8%.

Regarding `CO[C@@H]1CCN(Cc2ccc(C)o2)[C@H]1Cc1ccccc1`, the cytotoxicity at 10 µM was -3.15%. Then `CC(C)CC(=O)N1C[C@@H]2CCN(c3cnccn3)C[C@@H]2C1`, with 3.44%.

The record behind these values is ChEMBL document CHEMBL4513216, “Probing the Open Global Health Chemical Diversity Library for Multistage-Active Starting Points for Next-Generation Antimalarials” (ACS Infect Dis, 2020).
